Results reported in ChEMBL document CHEMBL1781898, “Orally active achiral N-hydroxyformamide inhibitors of ADAM-TS4 (aggrecanase-1) and ADAM-TS5 (aggrecanase-2) for the treatment of osteoarthritis” (Bioorg Med Chem Lett, 2011).

Tests used:
Cytochrome P450 3A4 = Cytochrome P450 3A4 (Homo sapiens, UniProt P08684); test: Inhibition of CYP3A4; format: ADME
Procedure, shortened: (§1)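 Inhibition of cytochrome P450 isoforms 1A2, 2C9, 2C19, 2D6 and 3A4, reported as pIC50.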

[1] = Half life in rat at 2 mg/kg, iv and 3 to 10 mg/kg, po; format: ADME, organism-based; details: in vivo
[2] = Clearance in rat at 2 mg/kg, iv; format: ADME, organism-based; set-up: dose 2 mg/kg, route intravenous; details: in vivo
Procedure, shortened: (§2)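 Rat iv PK: 2 mg/kg iv, n = 2 animals; clearance, half-life and Vdss determined.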

[3] = Inhibition of aggrecanase activity in IL-1-stimulated human osteoarthritis cartilage explant assessed as inhibition of aggrecan degradation measuring ARGSVIL neo-peptide release
[4] = Apparent permeability across apical to basolateral side in human Caco2 cells at 10 uM; format: ADME, cell-based; details: Caco-2
Collagenase 3 = Collagenase 3 (Homo sapiens, UniProt P45452); test: Inhibition of recombinant human MMP-13 assessed as substrate cleavage after 20 hrs by fluorescence assay
Procedure, shortened: (§3)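 Enzyme inhibition IC50s derived from at least six measurements, standard errors normally <5% within an assay; a standard compound run to keep assay-to-assay variability within twofold.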

[5] = Volume of distribution at steady state in mouse; format: ADME, organism-based; details: in vivo, read-out: Vdss
[6] = Intrinsic clearance in human liver microsomes; format: ADME, Microsome
Procedure, shortened: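 Human liver microsome metabolism; intrinsic clearance expressed as μL/min/mg, reported as mean of eight separate experiments.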

[7] = Absolute bioavailability in mouse; format: ADME, organism-based; details: in vivo
Cytochrome P450 2C9 = Cytochrome P450 2C9 (Homo sapiens, UniProt P11712); test: Inhibition of CYP2C9; format: ADME; procedure, shortened: as §1
Cytochrome P450 2C19 = Cytochrome P450 2C19 (Homo sapiens, UniProt P33261); test: Inhibition of CYP2C19; format: ADME; procedure, shortened: as §1
[8] = Absolute bioavailability in dog; format: ADME, organism-based, Canis lupus familiaris; details: in vivo
[9] = Half life in mouse; format: ADME, organism-based; details: in vivo
Cytochrome P450 2D6 = Cytochrome P450 2D6 (Homo sapiens, UniProt P10635); test: Inhibition of CYP2D6; format: ADME; procedure, shortened: as §1
[10] = Thermodynamic solubility of the compound in phosphate buffer at pH 7.4 after 24 hrs; format: physicochemical; details: read-out: Therm_solubility
[11] = Absolute bioavailability in rat; format: ADME, organism-based; details: in vivo
[12] = biological target: 72 kDa type IV collagenase (Homo sapiens, UniProt P08253); test: Inhibition of recombinant human MMP-2 assessed as substrate cleavage after 20 hrs by fluorescence assay; procedure, shortened: as §3
[13] = Volume of distribution at steady state in rat at 2 mg/kg, iv and 3 to 10 mg/kg, po; format: ADME, organism-based; details: in vivo, read-out: Vdss
[14] = Intrinsic clearance in human hepatocytes measured per million cells; format: ADME, cell-based, Liver, Hepatocyte
Procedure, shortened: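 Human hepatocyte metabolism; intrinsic clearance expressed as μL/min/10⁶ cells, reported as mean of six separate experiments.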

[15] = Free drug level in human; format: ADME, organism-based; details: in vivo
[16] = Lipophilicity, log D of the compound; format: physicochemical; details: octanol/water
[17] = biological target: Matrix metalloproteinase-14 (Homo sapiens, UniProt P50281); test: Inhibition of recombinant human MMP-14 assessed as substrate cleavage after 20 hrs by fluorescence assay; procedure, shortened: as §3
[18] = Half life in dog at 1 mg/kg, iv and 1 mg/kg, po; format: ADME, organism-based, Canis lupus familiaris; details: in vivo
[19] = Free drug level in rat; format: ADME, organism-based; details: in vivo
[20] = Free drug level in dog; format: ADME, organism-based, Canis lupus familiaris; details: in vivo
[21] = biological target: T1, A disintegrin and metalloproteinase with thrombospondin motifs 4 (Homo sapiens, UniProt O75173); test: Inhibition of ADAMTS-4 assessed as substrate cleavage after 16 hrs by fluorescence assay; procedure, shortened: as §3
T1 sequence (O75173 whole entry): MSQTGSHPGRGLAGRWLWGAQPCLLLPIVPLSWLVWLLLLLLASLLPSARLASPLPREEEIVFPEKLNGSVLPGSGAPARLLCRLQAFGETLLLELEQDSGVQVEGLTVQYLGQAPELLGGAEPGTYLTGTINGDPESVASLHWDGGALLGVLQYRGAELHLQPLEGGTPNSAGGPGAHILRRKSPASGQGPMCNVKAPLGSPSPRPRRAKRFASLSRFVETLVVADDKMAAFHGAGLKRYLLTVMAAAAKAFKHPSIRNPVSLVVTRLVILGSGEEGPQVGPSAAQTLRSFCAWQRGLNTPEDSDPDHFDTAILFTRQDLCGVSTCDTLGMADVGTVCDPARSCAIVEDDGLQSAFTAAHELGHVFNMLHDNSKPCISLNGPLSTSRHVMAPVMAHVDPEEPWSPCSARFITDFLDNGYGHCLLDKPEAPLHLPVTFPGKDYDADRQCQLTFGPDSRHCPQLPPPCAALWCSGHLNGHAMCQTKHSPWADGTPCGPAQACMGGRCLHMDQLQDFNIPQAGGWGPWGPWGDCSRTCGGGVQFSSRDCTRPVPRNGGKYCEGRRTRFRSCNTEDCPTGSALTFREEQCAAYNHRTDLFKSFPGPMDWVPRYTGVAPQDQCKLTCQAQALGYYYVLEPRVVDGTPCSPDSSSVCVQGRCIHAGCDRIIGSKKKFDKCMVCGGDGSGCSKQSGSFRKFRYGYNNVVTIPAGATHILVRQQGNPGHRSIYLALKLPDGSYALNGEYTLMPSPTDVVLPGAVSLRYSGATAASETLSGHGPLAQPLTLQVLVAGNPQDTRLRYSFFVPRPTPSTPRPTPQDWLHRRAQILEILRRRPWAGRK

[22] = Inhibition of aggrecanase activity in human late stage diseased osteoarthritis cartilage explant assessed as inhibition of aggrecan degradation measuring ARGSVIL neo-peptide release
Cytochrome P450 1A2 = biological target: T2, Cytochrome P450 1A2 (Homo sapiens, UniProt P05177); test: Inhibition of CYP1A2; format: ADME; procedure, shortened: as §1
T2 sequence (P05177 whole entry): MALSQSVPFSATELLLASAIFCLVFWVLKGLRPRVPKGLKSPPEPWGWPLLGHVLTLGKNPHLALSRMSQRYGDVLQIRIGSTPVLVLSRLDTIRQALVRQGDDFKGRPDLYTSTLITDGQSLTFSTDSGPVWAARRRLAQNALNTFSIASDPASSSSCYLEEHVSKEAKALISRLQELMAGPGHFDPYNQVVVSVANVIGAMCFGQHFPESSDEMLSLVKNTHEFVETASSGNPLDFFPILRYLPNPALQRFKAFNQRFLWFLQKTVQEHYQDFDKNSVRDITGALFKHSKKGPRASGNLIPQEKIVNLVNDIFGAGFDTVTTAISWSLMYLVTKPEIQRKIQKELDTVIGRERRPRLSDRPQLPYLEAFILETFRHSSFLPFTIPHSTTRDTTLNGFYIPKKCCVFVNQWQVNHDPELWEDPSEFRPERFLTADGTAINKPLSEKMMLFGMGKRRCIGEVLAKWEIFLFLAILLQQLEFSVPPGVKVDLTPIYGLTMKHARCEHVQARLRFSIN

[23] = Oral bioavailability in rat; format: ADME, organism-based; details: in vivo
[24] = Volume of distribution at steady state in dog at 1 mg/kg, iv and 1 mg/kg, po; format: ADME, organism-based, Canis lupus familiaris; details: in vivo, read-out: Vdss
[25] = Half life in rat at 2 mg/kg, iv; format: ADME, organism-based; set-up: dose 2 mg/kg, route intravenous; details: in vivo; procedure, shortened: as §2

Cytochrome P450 2C19, sequence (P33261 whole entry): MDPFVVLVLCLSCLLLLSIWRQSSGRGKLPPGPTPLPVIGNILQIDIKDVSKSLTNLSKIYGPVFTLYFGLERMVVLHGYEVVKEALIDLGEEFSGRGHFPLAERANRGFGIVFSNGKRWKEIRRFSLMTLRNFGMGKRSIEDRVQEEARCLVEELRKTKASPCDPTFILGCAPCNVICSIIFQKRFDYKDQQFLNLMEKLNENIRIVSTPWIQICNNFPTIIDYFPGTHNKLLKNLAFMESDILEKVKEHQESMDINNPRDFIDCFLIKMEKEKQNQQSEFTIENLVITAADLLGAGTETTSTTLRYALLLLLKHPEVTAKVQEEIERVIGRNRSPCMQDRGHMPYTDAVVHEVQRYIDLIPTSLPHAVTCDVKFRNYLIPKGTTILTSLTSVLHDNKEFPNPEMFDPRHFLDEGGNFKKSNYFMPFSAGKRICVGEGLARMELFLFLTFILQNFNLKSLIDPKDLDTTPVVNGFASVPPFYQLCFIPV
72 kDa type IV collagenase, sequence (P08253 whole entry): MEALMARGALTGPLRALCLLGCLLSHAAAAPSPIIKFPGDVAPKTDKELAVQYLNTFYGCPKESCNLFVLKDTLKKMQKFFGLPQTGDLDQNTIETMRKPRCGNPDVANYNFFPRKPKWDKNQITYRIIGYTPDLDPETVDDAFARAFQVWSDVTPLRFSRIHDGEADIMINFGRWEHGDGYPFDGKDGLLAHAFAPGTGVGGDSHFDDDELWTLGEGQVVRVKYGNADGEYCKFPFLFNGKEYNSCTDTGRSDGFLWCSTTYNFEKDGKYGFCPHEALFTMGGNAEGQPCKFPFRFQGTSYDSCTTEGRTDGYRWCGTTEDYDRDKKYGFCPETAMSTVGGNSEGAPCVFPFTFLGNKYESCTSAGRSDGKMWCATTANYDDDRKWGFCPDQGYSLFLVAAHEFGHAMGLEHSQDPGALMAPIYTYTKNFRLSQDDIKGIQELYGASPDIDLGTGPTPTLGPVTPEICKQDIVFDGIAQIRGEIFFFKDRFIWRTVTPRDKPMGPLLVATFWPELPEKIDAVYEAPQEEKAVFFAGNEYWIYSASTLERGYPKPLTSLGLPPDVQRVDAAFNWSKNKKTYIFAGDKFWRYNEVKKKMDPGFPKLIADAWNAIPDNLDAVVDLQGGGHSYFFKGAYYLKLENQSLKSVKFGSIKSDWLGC
Cytochrome P450 2D6, sequence (P10635 whole entry): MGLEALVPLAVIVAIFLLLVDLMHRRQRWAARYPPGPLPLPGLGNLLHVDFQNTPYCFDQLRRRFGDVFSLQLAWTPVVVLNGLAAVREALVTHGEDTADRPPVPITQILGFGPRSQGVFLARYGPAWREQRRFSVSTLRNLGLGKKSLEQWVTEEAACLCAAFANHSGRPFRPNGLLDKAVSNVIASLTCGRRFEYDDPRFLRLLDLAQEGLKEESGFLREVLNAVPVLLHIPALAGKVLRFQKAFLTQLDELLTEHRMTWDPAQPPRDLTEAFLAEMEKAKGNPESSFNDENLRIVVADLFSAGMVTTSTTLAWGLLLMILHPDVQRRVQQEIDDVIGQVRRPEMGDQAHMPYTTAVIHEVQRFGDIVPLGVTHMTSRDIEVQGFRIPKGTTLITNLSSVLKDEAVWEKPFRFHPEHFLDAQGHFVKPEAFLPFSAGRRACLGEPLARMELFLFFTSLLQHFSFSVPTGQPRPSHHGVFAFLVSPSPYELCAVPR
Cytochrome P450 2C9, sequence (P11712 whole entry): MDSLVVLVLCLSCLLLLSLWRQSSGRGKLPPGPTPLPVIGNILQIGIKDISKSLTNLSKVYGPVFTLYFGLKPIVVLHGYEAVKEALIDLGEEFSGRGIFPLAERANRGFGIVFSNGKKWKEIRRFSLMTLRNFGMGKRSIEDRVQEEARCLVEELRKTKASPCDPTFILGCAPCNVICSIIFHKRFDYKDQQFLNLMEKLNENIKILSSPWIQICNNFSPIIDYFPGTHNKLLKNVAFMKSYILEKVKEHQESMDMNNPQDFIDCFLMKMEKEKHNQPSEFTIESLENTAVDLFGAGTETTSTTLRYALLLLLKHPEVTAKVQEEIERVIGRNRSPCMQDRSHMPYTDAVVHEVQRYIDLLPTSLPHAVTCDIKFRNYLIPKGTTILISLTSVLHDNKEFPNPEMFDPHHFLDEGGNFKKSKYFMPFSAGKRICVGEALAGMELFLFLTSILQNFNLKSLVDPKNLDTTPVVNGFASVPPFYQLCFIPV
Cytochrome P450 3A4, sequence (P08684 whole entry, canonical isoform): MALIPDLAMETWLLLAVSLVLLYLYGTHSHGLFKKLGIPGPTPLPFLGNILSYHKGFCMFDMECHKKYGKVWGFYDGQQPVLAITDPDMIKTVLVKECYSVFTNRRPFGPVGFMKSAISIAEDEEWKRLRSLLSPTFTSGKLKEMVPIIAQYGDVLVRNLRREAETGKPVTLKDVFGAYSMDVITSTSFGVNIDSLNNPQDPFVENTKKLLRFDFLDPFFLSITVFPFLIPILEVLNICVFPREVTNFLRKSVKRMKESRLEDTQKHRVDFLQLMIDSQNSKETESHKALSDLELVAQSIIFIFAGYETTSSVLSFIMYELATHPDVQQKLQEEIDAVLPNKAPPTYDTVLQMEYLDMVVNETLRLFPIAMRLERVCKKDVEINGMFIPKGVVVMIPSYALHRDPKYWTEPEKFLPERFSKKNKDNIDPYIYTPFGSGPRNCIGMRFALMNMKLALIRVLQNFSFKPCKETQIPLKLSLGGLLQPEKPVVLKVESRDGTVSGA

SMILES: Cc1noc(C)c1CCC1CCN(S(=O)(=O)CC2(N(O)C=O)CCOCC2)CC1
- inhibition (INH) (Cytochrome P450 3A4): Not Active
- half-life [1]: 8.9 h
- clearance [2]: 24 mL/min/kg
- IC50 [3]: 120 nM
- Papp A→B at 10 µM [4]: 8.3 ×10⁻⁶ cm/s
- IC50 (Collagenase 3): > 31000 nM
- Vd [5]: 2.5 L/kg
- microsomal CLint [6]: 3.1 µL/min/mg
- bioavailability [7]: 54%
- inhibition (INH) (Cytochrome P450 2C9): Not Active
- inhibition (INH) (Cytochrome P450 2C19): Not Active
- bioavailability [8]: 52%
- half-life [9]: 2.6 h
- inhibition (INH) (Cytochrome P450 2D6): Not Active
- solubility thermodynamic at 24 h [10]: > 1000 µM
- bioavailability [11]: 45%
- IC50 [12]: > 23000 nM
- Vd [13]: 3 L/kg
- hepatocyte CLint [14]: < 2 µL/min/1e6 cells
- fraction unbound [15]: > 0.5
- logD [16]: 0.9
- IC50 [17]: > 23000 nM
- half-life [18]: 19.1 h
- fraction unbound [19]: > 0.5
- fraction unbound [20]: > 0.5
- IC50 [21]: 26 nM
- IC50 [22]: 150 nM
- inhibition (INH) (Cytochrome P450 1A2): Not Active
- bioavailability [23]: 45%
- Vd [24]: 10.9 L/kg
- half-life [25]: 8.9 h
